Measurements reported in ChEMBL document CHEMBL2331228, “Synthesis and insight into the structure-activity relationships of chalcones as antimalarial agents” (J Med Chem, 2013).
≈ marks a conversion by molar mass, not a printed value.

Tested on: Plasmodium falciparum
Experiment: Antimalarial activity against schizont stage of chloroquine-sensitive Plasmodium falciparum 3D7 assessed as reduction in parasitemia at 50 ug/ml after more than 40 hrs by Giemsa staining-based light microscopy
Assay type: functional
Set-up: scale not given: the % may be the effect or the level left
Conditions: not given
Method in brief: (§1)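 Ring stages (5% D-sorbitol synchronized) of 3D7 were grown in RPMI with 10% FBS, gentamycin and Fungizone at 37 °C under CO2. They were exposed in duplicate to compound (DMSO stock, 5 mg/mL) at 2, 10 and 50 μg/mL, with 3% cell suspension and 1% parasitized cells, for >40 h. Giemsa-stained thin smears were counted for schizonts. MIC is the lowest concentration giving 100% inhibition of schizont maturation.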

Row | SMILES | Activity [%]
1 | CCOc1ccc(/C=C/C(=O)c2ccc3c(c2O)C=CC(C)(C)O3)cc1 | <100
2 | COc1ccc(CCC(=O)c2ccc3c(c2O)C=CC(C)(C)O3)cc1OC | <100
3 | CC(C)=CCCC1(C)C=Cc2c(ccc(C(=O)/C=C/c3ccc(Cl)cc3)c2O)O1 (centres undefined) | <100
4 | CC1(C)C=Cc2c(ccc(C(=O)/C=C/c3cnc4ccccc4c3)c2O)O1 | <100
5 | CC1(C)C=Cc2c(ccc(C(=O)/C=C/c3ccc([N+](=O)[O-])cc3)c2O)O1 | <100
6 | CC(C)=CCCC1(C)C=Cc2c(ccc(C(=O)/C=C/c3ccc(Br)cc3)c2O)O1 (centres undefined) | <100
7 | COc1ccc(/C=C/C(=O)c2ccc3c(c2O)C=CC(C)(CCC=C(C)C)O3)cc1 (centres undefined) | <100
8 | COc1ccc(/C=C/C(=O)c2ccc3c(c2O)C=CC(C)(C)O3)cc1 | <100
9 | CC(C)=CCCC1(C)C=Cc2c(ccc(C(=O)/C=C/c3ccc(N(C)C)cc3)c2O)O1 (centres undefined) | <100
10 | CC1(C)C=Cc2c(ccc(C(=O)/C=C/c3ccc(C#N)cc3)c2O)O1 | <100

Tested on: Plasmodium falciparum
Experiment: Antimalarial activity against schizont stage of chloroquine-sensitive Plasmodium falciparum 3D7 after more than 40 hrs by Giemsa staining-based light microscopic analysis
Assay type: functional
Conditions: 3D7, 40 h
Method in brief: as §1

Row | SMILES | MIC [µM]
11 | CCOc1ccc(/C=C/C(=O)c2ccc3c(c2O)C=CC(C)(C)O3)cc1 | > 143
12 | CC(C)CCCC1(C)CCc2c(ccc(C(=O)/C=C/c3ccc(O)cc3)c2O)O1 (centres undefined) | 127 (≈ 50.1 µg/mL)
13 | COc1ccc(CCC(=O)c2ccc3c(c2O)C=CC(C)(C)O3)cc1OC | > 136
14 | CC(C)=CCc1cc(C(=O)/C=C/c2ccc(Cl)cc2)c(O)cc1O | 146 (≈ 50.1 µg/mL)
15 | CC1(C)C=Cc2c(ccc(C(=O)/C=C/c3ccccn3)c2O)O1 | 32.6 (≈ 10 µg/mL)
16 | COc1ccccc1/C=C/C(=O)c1ccc2c(c1O)C=CC(C)(CCC=C(C)C)O2 (centres undefined) | 124 (≈ 50.1 µg/mL)
17 | CC1(C)C=Cc2c(ccc(C(=O)/C=C/c3cccnc3)c2O)O1 | 32.6 (≈ 10 µg/mL)
18 | CC(C)=CCCC1(C)C=Cc2c(ccc(C(=O)/C=C/c3ccc(Cl)cc3)c2O)O1 (centres undefined) | > 123
19 | CC(C)=CCCC1(C)C=Cc2c(ccc(C(=O)/C=C/c3cc4ccccc4nc3Cl)c2O)O1 (centres undefined) | 109 (≈ 50.1 µg/mL)
20 | CCOc1ccc(/C=C/C(=O)c2ccc3c(c2O)C=CC(C)(CCC=C(C)C)O3)cc1 (centres undefined) | 120 (≈ 50.1 µg/mL)
21 | CC(C)=CCCC1(C)C=Cc2c(ccc(C(=O)/C=C/c3ccc([N+](=O)[O-])cc3)c2O)O1 (centres undefined) | 119 (≈ 50.1 µg/mL)
22 | CC1(C)C=Cc2c(ccc(C(=O)/C=C/c3cnc4ccccc4c3)c2O)O1 | > 140
23 | CC(C)=CCCC1(C)C=Cc2c(ccc(C(=O)/C=C/c3cc(Cl)cc(Cl)c3)c2O)O1 (centres undefined) | 113 (≈ 50.2 µg/mL)
24 | CC1(C)C=Cc2c(ccc(C(=O)/C=C/c3ccc(Br)cc3)c2O)O1 | 130 (≈ 50.2 µg/mL)
25 | COc1ccc(/C=C/C(=O)c2ccc3c(c2O)C=CC(C)(CCC=C(C)C)O3)cc1OC (centres undefined) | 115 (≈ 50.1 µg/mL)
26 | CC1(C)C=Cc2c(ccc(C(=O)CCc3ccc(O)c(O)c3)c2O)O1 | 29.4 (≈ 10 µg/mL)
27 | CCOc1cc(F)ccc1/C=C/C(=O)c1ccc2c(c1O)C=CC(C)(C)O2 | 136 (≈ 50.1 µg/mL)
28 | CC1(C)C=Cc2c(ccc(C(=O)/C=C/c3ccc(F)c(F)c3)c2O)O1 | 146 (≈ 50 µg/mL)
29 | CC1(C)C=Cc2c(ccc(C(=O)/C=C/c3ccc([N+](=O)[O-])cc3)c2O)O1 | > 142
30 | CC(C)=CCCC1(C)C=Cc2c(ccc(C(=O)/C=C/c3ccc(Br)cc3)c2O)O1 (centres undefined) | > 111
31 | COc1ccc(/C=C/C(=O)c2ccc3c(c2O)C=CC(C)(CCC=C(C)C)O3)cc1 (centres undefined) | > 124
32 | CC1(C)C=Cc2c(ccc(C(=O)CCc3ccc(O)cc3)c2O)O1 | 30.9 (≈ 10 µg/mL)

Row | SMILES | MIC [µM]
33 | CC(C)=CCCC1(C)C=Cc2c(ccc(C(=O)/C=C/c3ccc(F)cc3)c2O)O1 (centres undefined) | 128 (≈ 50.1 µg/mL)
34 | COc1ccc(/C=C/C(=O)c2ccc3c(c2O)C=CC(C)(C)O3)cc1 | > 149
35 | CC(C)=CCCC1(C)C=Cc2c(ccc(C(=O)/C=C/c3ccc(N(C)C)cc3)c2O)O1 (centres undefined) | > 120
36 | CC1(C)C=Cc2c(ccc(C(=O)/C=C/c3cc(C=O)ccc3O)c2O)O1 | 28.6 (≈ 10 µg/mL)
37 | CC1(C)C=Cc2c(ccc(C(=O)/C=C/c3ccc(C#N)cc3)c2O)O1 | > 151
38 | COc1ccc(/C=C/C(=O)c2cc(CC=C(C)C)c(O)cc2O)cc1O | 28.2 (≈ 10 µg/mL)
39 | CC(C)=CCCC1(C)C=Cc2c(ccc(C(=O)/C=C/c3cc4cc(C)ccc4nc3Cl)c2O)O1 (centres undefined) | 106 (≈ 50.1 µg/mL)
40 | Cc1ccc2nc(Cl)c(/C=C/C(=O)c3ccc4c(c3O)C=CC(C)(C)O4)cc2c1 | 123 (≈ 50.1 µg/mL)
41 | COc1ccc(/C=C/C(=O)c2ccc3c(c2O)CCC(C)(CCCC(C)C)O3)cc1 (centres undefined) | 123 (≈ 50.1 µg/mL)
42 | CC1(C)C=Cc2c(ccc(C(=O)/C=C/c3ccc(F)cc3)c2O)O1 | 154 (≈ 50.1 µg/mL)
43 | CC1(C)C=Cc2c(ccc(C(=O)/C=C/c3ccc(O)cc3)c2O)O1 | 155 (≈ 50.1 µg/mL)
44 | CC(C)=CCc1cc(C(=O)/C=C/c2ccc(N(C)C)cc2)c(O)cc1O | 142 (≈ 50.1 µg/mL)
45 | CC1(C)CCc2c(ccc(C(=O)/C=C/c3cccnc3)c2O)O1 | 32.4 (≈ 10 µg/mL)
46 | COc1ccc(/C=C/C(=O)c2cc(CC=C(C)C)c(O)cc2O)cc1 | 28.6 (≈ 9.67 µg/mL)
47 | COc1ccccc1/C=C/C(=O)c1cc(CC=C(C)C)c(O)cc1O | 29.6 (≈ 10 µg/mL)
48 | CC1(C)CCc2cc(C(=O)/C=C/c3cccnc3)c(O)cc2O1 | 32.4 (≈ 10 µg/mL)
49 | CCOc1ccc(/C=C/C(=O)c2cc(CC=C(C)C)c(O)cc2O)cc1 | 28.4 (≈ 10 µg/mL)
50 | CC1(C)C=Cc2c(ccc(C(=O)/C=C/c3ccc(Cl)cc3)c2O)O1 | 147 (≈ 50.1 µg/mL)
51 | CC1(C)C=Cc2c(ccc(C(=O)/C=C/c3cc4ccccc4nc3Cl)c2O)O1 | 128 (≈ 50.1 µg/mL)
52 | COc1cc(/C=C/C(=O)c2cc(CC=C(C)C)c(O)cc2O)ccc1O | 28.2 (≈ 10 µg/mL)
53 | COc1ccc(/C=C/C(=O)c2ccc3c(c2O)C=CC(C)(C)O3)cc1OC | 137 (≈ 50.1 µg/mL)

Results, then the compound that gave them:

Row | MIC [µM] | SMILES
54 | 25.6 (≈ 10 µg/mL) | CC(C)=CCCC1(C)C=Cc2c(ccc(C(=O)/C=C/c3ccc(O)cc3)c2O)O1 (centres undefined) [LESPEOL]
55 | 5.01 (≈ 2 µg/mL) | CC(C)=CCCC1(C)C=Cc2c(ccc(C(=O)/C=C/c3ccc(C#N)cc3)c2O)O1 (centres undefined)
56 | 24.9 (≈ 10 µg/mL) | CC(C)=CCCC1(C)C=Cc2c(ccc(/C=C/C(=O)c3ccc(C)c(C)c3)c2O)O1 (centres undefined)
57 | 28.2 (≈ 10 µg/mL) | COc1ccc(/C=C/C(=O)c2ccc(O)c(CC=C(C)C)c2O)cc1O
58 | 22.6 (≈ 9.28 µg/mL) | CC(C)=CCCC1(C)C=Cc2c(ccc(C(=O)/C=C/c3ccc(F)c(F)c3)c2O)O1 (centres undefined)
59 | 3.67 (≈ 2 µg/mL) | CC1(C)C=Cc2c(ccc(C(=O)/C=C/c3ccc(OCCN4CCCCC4)cc3)c2OCCN2CCCCC2)O1
60 | 27.2 (≈ 10 µg/mL) | COc1ccc(/C=C/C(=O)c2cc(CC=C(C)C)c(O)cc2O)cc1OC
61 | 26.7 (≈ 10 µg/mL) | CC(C)=CCCC1(C)C=Cc2c(ccc(C(=O)/C=C/c3ccccn3)c2O)O1 (centres undefined)
62 | 5.33 (≈ 2 µg/mL) | CC(C)=CCCC1(C)C=Cc2c(ccc(C(=O)/C=C/c3cccnc3)c2O)O1 (centres undefined)
63 | 4.77 (≈ 2 µg/mL) | CC(C)=CCCC1(C)C=Cc2c(ccc(C(=O)/C=C/c3cccc([N+](=O)[O-])c3)c2O)O1 (centres undefined)
64 | 10.3 (≈ 4.33 µg/mL) | CC(C)=CCCC1(C)C=Cc2c(ccc(C(=O)CCc3cc(C=O)ccc3O)c2O)O1 (centres undefined)
65 | 4.11 (≈ 2 µg/mL) | CC(C)=CCCC1(C)C=Cc2c(ccc(C(=O)/C=C/c3cccnc3)c2OCCN2CCCCC2)O1 (centres undefined)
66 | 25.8 (≈ 10 µg/mL) | CC(C)=CCCC1(C)C=Cc2c(ccc(/C=C/C(=O)c3cccc(C)c3)c2O)O1 (centres undefined)
67 | 25.1 (≈ 10 µg/mL) | COc1cc(OC)c(OC)cc1/C=C/C(=O)c1cc(CC=C(C)C)c(O)cc1O
68 | 9.12 (≈ 3.84 µg/mL) | CC(C)=CCCC1(C)C=Cc2ccc(O)c(C(=O)CCc3cc(C=O)ccc3O)c2O1 (centres undefined)
69 | 21.6 (≈ 10 µg/mL) | COc1cc(/C=C/C(=O)c2ccc3c(c2O)C=CC(C)(CCC=C(C)C)O3)cc(OC)c1OC (centres undefined)
70 | 27.5 (≈ 10 µg/mL) | CC(=O)Oc1ccc(/C=C/C(=O)c2ccc3c(c2O)C=CC(C)(C)O3)cc1
71 | 21.6 (≈ 10 µg/mL) | COCOc1ccc(/C=C/C(=O)c2ccc3c(c2O)C=CC(C)(CCC=C(C)C)O3)cc1C=O (centres undefined)
72 | 23.5 (≈ 10 µg/mL) | CC(C)=CCCC1(C)C=Cc2c(ccc(C(=O)/C=C/c3cnc4ccccc4c3)c2O)O1 (centres undefined)
73 | 15.2 (≈ 10 µg/mL) | COCOc1ccc(/C=C/C(=O)c2c(O)c3c(c4c2OC(C)(CCC=C(C)C)C=C4)OC(C)(CCC=C(C)C)C=C3)cc1C(OC)OC (centres undefined)
74 | 5.34 (≈ 2 µg/mL) | CC1(C)C=Cc2c(ccc(C(=O)/C=C/c3ccc(Cl)cc3Cl)c2O)O1
75 | 5.27 (≈ 2 µg/mL) | CC(C)CCCC1(C)CCc2c(ccc(C(=O)/C=C/c3cccnc3)c2O)O1 (centres undefined)
76 | 25.2 (≈ 10 µg/mL) | COc1cc(OC)c(OC)cc1/C=C/C(=O)c1ccc2c(c1O)C=CC(C)(C)O2
77 | 19.3 (≈ 10 µg/mL) | CC(C)=CCCC1(C)C=Cc2c(ccc(C(=O)/C=C/c3ccc4oc(C(=O)c5ccccc5)cc4c3)c2O)O1 (centres undefined)
78 | 3.26 (≈ 2 µg/mL) | CC(C)=CCCC1(C)C=Cc2c(ccc(C(=O)/C=C/c3ccc(OCCN4CCCCC4)cc3)c2OCCN2CCCCC2)O1 (centres undefined)
79 | 27.2 (≈ 10 µg/mL) | COCOc1ccc(/C=C/C(=O)c2cc(CC=C(C)C)c(O)cc2O)cc1
